Measurements: ChEMBL document CHEMBL4118142, “Novel amidrazone derivatives: Design, synthesis and activity evaluation” (Bioorg Med Chem, 2018)
pIC50: −log10 of the molar value. Active and inactive are the calls of the source. The calls are words filed in the database; no cut-off is given here.

Assays:
[1] = molecular target: T1, Acid-sensing ion channel 1 (Rattus norvegicus, UniProt P55926); assay: Inhibition of ASIC1a in rat dorsal root ganglion neurons assessed as reduction in peak current preincubated for 120 secs followed by acid medium stimulation at pH 5.5 for 3 secs by automated patch clamp electrophysiology assay
T1 sequence (P55926 whole entry): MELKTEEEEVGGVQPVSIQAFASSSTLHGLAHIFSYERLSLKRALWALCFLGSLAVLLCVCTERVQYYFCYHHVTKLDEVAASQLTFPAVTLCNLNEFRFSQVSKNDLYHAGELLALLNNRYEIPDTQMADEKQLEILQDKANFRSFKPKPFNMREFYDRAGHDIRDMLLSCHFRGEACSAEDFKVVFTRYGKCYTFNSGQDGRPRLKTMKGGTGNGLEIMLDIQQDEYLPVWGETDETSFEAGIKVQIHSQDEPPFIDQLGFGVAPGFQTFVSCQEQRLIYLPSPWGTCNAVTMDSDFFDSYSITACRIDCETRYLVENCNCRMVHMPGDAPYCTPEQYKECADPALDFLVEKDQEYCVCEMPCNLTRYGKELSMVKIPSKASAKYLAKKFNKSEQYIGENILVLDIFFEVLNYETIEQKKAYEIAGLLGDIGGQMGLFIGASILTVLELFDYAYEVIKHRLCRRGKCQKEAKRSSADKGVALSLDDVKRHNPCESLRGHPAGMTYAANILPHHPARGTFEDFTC

[2] = molecular target: T1, Acid-sensing ion channel 1; assay: Inhibition of ASIC1 in Sprague-Dawley rat articular chondrocytes assessed as decrease in acid-induced intracellular calcium level by Fluo-3AM dye based laser scanning confocal microscopy; type: cell-based
Method in brief: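 Primary rat articular chondrocytes were seeded at 1 × 10^5 cells and used after 24 h. Cells were loaded with 10 µM Fluo-3-AM plus 0.02% Pluronic F-127 for 30 min at 37 °C, washed, and kept with 5 µM nimodipine in the extracellular fluid. They were perfused with D-Hank's, then compound, then pH 6.0 Hank's. Confocal readout at ex 488/em 525 nm over 5 min gave the fluorescence-intensity inhibition rate.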

[3] = molecular target: T2, Acid-sensing ion channel 1 (Rattus norvegicus) (UniProt P55926); assay: (§1) Inhibition of ASIC1a in rat articular chondrocytes assessed as decrease in acid-induced intracellular calcium level at 50 uM pretreated with compound followed by acid medium stimulation in presence of voltage gated calcium channel inhibitor nimodipine after 24 hrs by Fluo-3AM dye based laser scanning confocal microscopy relative to control; type: cell-based
T2 sequence (whole entry): T1 sequence (P55926 whole entry)
Method in brief: (§2)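 Primary rat articular chondrocytes (1 × 10^5 cells) were grown 24 h, then loaded with 10 μM Fluo-3-AM plus 0.02% Pluronic F-127 for 30 min at 37 °C and washed. Nimodipine (5 μM) was present in the extracellular fluid. Cells were perfused with D-Hank's containing compound, then with Hank's solution at pH 6.0. Confocal fluorescence (ex 488, em 525 nm) was imaged up to 5 min. Result reported as % inhibition of Ca2+ fluorescence intensity.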

[4] = Cytotoxicity against rat articular chondrocytes assessed as decrease in cell viability at 3.125 to 25 uM after 24 hrs by MTT assay
Method in brief: (§3)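 Primary rat articular chondrocytes were seeded at 5 × 10^3 cells/well and incubated 24 h in DMEM with 10% FBS. They were then exposed to compound for 24 h. MTT (5 mg/mL stock) was added for 4 h at 37 °C, formazan was dissolved in DMSO, and OD was read at 492 nm against a cell-free blank. Run in triplicate, three independent experiments, means ± SE.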

[5] = molecular target: T2, Acid-sensing ion channel 1 (Rattus norvegicus); assay: Inhibition of acid-induced ASIC1a protein expression in rat articular chondrocytes at 3.125 to 50 uM pretreated for 24 hrs followed by acid medium stimulation at pH 6 for 3 hrs by Western blot analysis; type: cell-based
Method in brief: (§4)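 Primary rat articular chondrocytes in DMEM/10% FBS at 37 °C, 5% CO2 were pretreated with compound for 24 h, then stimulated with acidic medium (pH 6.0) for 3 h. Cells kept at pH 7.4 served as control. Cells were PBS-washed and lysed, and ASIC1a was measured by Western blot with β-actin as internal control. Mean ± SD of three independent experiments.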

[6] = molecular target: T2, Acid-sensing ion channel 1 (Rattus norvegicus); assay: Inhibition of acid-induced ASIC1a protein expression in rat articular chondrocytes at 1.563 to 25 uM pretreated for 24 hrs followed by acid medium stimulation at pH 6 for 3 hrs by Western blot analysis; type: cell-based; method in brief: as §4
[7] = Cytotoxicity against rat articular chondrocytes assessed as decrease in cell viability at 1.563 to 25 uM after 24 hrs by MTT assay; method in brief: as §3
[8] = molecular target: T2, Acid-sensing ion channel 1 (Rattus norvegicus); assay: as §1, with “25” for “50”; type: cell-based; method in brief: as §2
[9] = Cytotoxicity against rat articular chondrocytes assessed as decrease in cell viability at 50 uM after 24 hrs by MTT assay; method in brief: as §3

Row | SMILES | inhibition [5] | inhibition of ASIC1a protein expression (active/not active) [6] | inhibition [8] [%] | Activity [7] | other results
1 | CC(C)C1c2cc(C3CC3c3ccc4cc(C(=N)N)ccc4c3)ccc2CCN1C (centres undefined) |  |  |  |  | pIC50 [1]: 5.70
2 | N=C(N)NC(=O)c1nc(Cl)c(N)nc1N [AMILORIDE] |  |  |  |  | pIC50 [2]: 4.52
3 | N=C(NN)c1ccc2cc(/C=C/c3cccc(F)c3)ccc2c1 |  | Active |  | Non-Toxic | 
4 | N=C(NN)c1ccc2cc(/C=C/c3ccccc3)ccc2c1 |  | Active | 33.4 | Non-Toxic | 
5 | N=C(NN)c1ccc2cc(/C=C/c3ccccc3F)ccc2c1 |  | Active | 52.1 | Non-Toxic | 
6 | N=C(NN)c1ccc2cc(/C=C/c3cccc(Cl)c3)ccc2c1 |  | Active | 59.5 | Non-Toxic | 

Continued, in another order:

Row | inhibition [5] | inhibition of ASIC1a protein expression (active/not active) [6] | inhibition [8] [%] | SMILES | Activity [7] | other results
7 | Active |  |  | N=C(NN)c1ccc2cc(/C=C/c3ccc(Cl)cc3)ccc2c1 |  | inhibition [3]: 20.8%; Activity [4]: Non-Toxic
8 |  | inactive |  | N=C(NN)c1ccc2cc(/C=C/c3ccc(F)cc3)ccc2c1 | Non-Toxic | 
9 | Active |  | 68.9 | COc1ccc(/C=C/c2ccc3cc(C(=N)NN)ccc3c2)cc1 |  | Activity [4]: Non-Toxic
10 | Active |  |  | Cc1ccc(/C=C/c2ccc3cc(C(=N)NN)ccc3c2)cc1 |  | inhibition [3]: 63.2%; Activity [9]: Toxic
